Measured values published in ChEMBL document CHEMBL1138250, “Spiro- and dispiro-1,2-dioxolanes: contribution of iron(II)-mediated one-electron vs two-electron reduction to the activity of antimalarial peroxides” (J Med Chem, 2007).
≈ marks a conversion by molar mass, not a printed value.

Each compound was assayed on Plasmodium falciparum (assay: Antimalarial activity against chloroquine-resistant Plasmodium falciparum K1). Details: not given.
Format: functional, organism-based
Outline: (§1)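 IC50 (ng/mL) against P. falciparum blood stages, K1 (chloroquine-resistant) and NF54 (chloroquine-sensitive), reported as the mean of n = 2-3 determinations; individual measurements generally within 50% of each other.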
`C1CCC2(CC1)CC1(OO2)C2CC3CC(C2)CC1C3` (stereo not drawn) showed an IC50 of 0.77 µg/mL (≈ 2.93 µM).
In the case of `c1ccc(C2CC3(CCCCC3)OO2)cc1` (stereo not drawn), the IC50 is reported as 0.44 µg/mL (≈ 2.02 µM).
`CC1(CCC(=O)O)CC2(CCCCC2)OO1` (stereo not drawn) gave an IC50 greater than 1 µg/mL.
`CCCC1(CCC)CC2(CCCCC2)OO1` showed an IC50 of 0.23 µg/mL (≈ 1.02 µM).
For `C1CCC2(CC1)CC1(CCCCC1)OO2`, the IC50 was 0.041 µg/mL (≈ 0.195 µM).
Work on `c1ccc(C2CCC3(CC2)CC2(CCCC2)OO3)cc1` (stereo not drawn) yielded an IC50 of 0.038 µg/mL (≈ 0.14 µM).
`C1CCC2(CC1)CC1(CCCC1)OO2` showed an IC50 of 0.041 µg/mL (≈ 0.209 µM).
`CC(C)(C)C1CCC2(CC1)CC1(CCCC1)OO2` (stereo not drawn) showed an IC50 of 0.13 µg/mL (≈ 0.515 µM).
Work on `CC1(CCCO)CC2(CCCCC2)OO1` (stereo not drawn) yielded an IC50 of 0.05 µg/mL (≈ 0.233 µM).
Compound `CC(C)(C)C1CCC2(CC1)CC1(CCCCC1)OO2` (stereo not drawn) has an IC50 of 0.063 µg/mL (≈ 0.236 µM).
`c1ccc(C2CCC3(CC2)CC2(CCCCC2)OO3)cc1` (stereo not drawn) showed an IC50 of 0.041 µg/mL (≈ 0.143 µM).
Work on `CCCC1(CCC)CC2(OO1)C1CC3CC(C1)CC2C3` (stereo not drawn) yielded an IC50 of 0.12 µg/mL (≈ 0.431 µM).
`CCOC(=O)CCC1(C)CC2(CCCCC2)OO1` (stereo not drawn) showed an IC50 of 0.048 µg/mL (≈ 0.187 µM).
`c1ccc(C2CCC3(CC2)CC2(OO3)C3CC4CC(C3)CC2C4)cc1` (stereo not drawn) gave an IC50 greater than 1 µg/mL.

What follows are compounds tested on Plasmodium falciparum (assay: Antimalarial activity against chloroquine-sensitive Plasmodium falciparum NF54). Details: not given.
Format: functional, organism-based
Outline: as §1
In the case of `C1CCC2(CC1)CC1(OO2)C2CC3CC(C2)CC1C3` (stereo not drawn), the IC50 is reported as 0.66 µg/mL (≈ 2.52 µM).
In the case of `c1ccc(C2CC3(CCCCC3)OO2)cc1` (stereo not drawn), the IC50 is reported as 0.66 µg/mL (≈ 3.02 µM).
`CC1(CCC(=O)O)CC2(CCCCC2)OO1` (stereo not drawn) was tested, and the IC50 was greater than 1 µg/mL.
Work on `CCCC1(CCC)CC2(CCCCC2)OO1` yielded an IC50 of 0.36 µg/mL (≈ 1.59 µM).
`C1CCC2(CC1)CC1(CCCCC1)OO2` showed an IC50 of 0.11 µg/mL (≈ 0.523 µM).
In the case of `c1ccc(C2CCC3(CC2)CC2(CCCC2)OO3)cc1` (stereo not drawn), the IC50 is reported as 0.083 µg/mL (≈ 0.305 µM).
`C1CCC2(CC1)CC1(CCCC1)OO2` gave an IC50 of 0.062 µg/mL (≈ 0.316 µM).
For `CC(C)(C)C1CCC2(CC1)CC1(CCCC1)OO2` (stereo not drawn), the IC50 was 0.18 µg/mL (≈ 0.713 µM).
`CC1(CCCO)CC2(CCCCC2)OO1` (stereo not drawn) gave an IC50 of 0.08 µg/mL (≈ 0.373 µM).
Work on `CC(C)(C)C1CCC2(CC1)CC1(CCCCC1)OO2` (stereo not drawn) yielded an IC50 of 0.12 µg/mL (≈ 0.45 µM).
`c1ccc(C2CCC3(CC2)CC2(CCCCC2)OO3)cc1` (stereo not drawn) showed an IC50 of 0.093 µg/mL (≈ 0.325 µM).
In the case of `CCCC1(CCC)CC2(OO1)C1CC3CC(C1)CC2C3` (stereo not drawn), the IC50 is reported as 0.12 µg/mL (≈ 0.431 µM).
`CCOC(=O)CCC1(C)CC2(CCCCC2)OO1` (stereo not drawn) showed an IC50 of 0.081 µg/mL (≈ 0.316 µM).
Work on `c1ccc(C2CCC3(CC2)CC2(OO3)C3CC4CC(C3)CC2C4)cc1` (stereo not drawn) yielded an IC50 greater than 1 µg/mL.

Each compound was assayed on Plasmodium berghei (assay: Antimalarial activity as reduced parasitaemia against Plasmodium berghei infected NMRI mice (Mus musculus) at 100 mg/kg peroral dose 3 days post-infection). Details: route oral.
Format: functional
Design: scale not given: the % may be the effect or the level left
Outline: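 Groups of three NMRI mice infected with P. berghei were dosed orally 1 day after infection with 100 mg/kg, dissolved or suspended in 3% ethanol/7% Tween-80 vehicle. Percent reduction in parasitemia was read on day 3 post-infection against an untreated control group; individual measurements generally within 10%.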
Work on `C1CCC2(CC1)CC1(OO2)C2CC3CC(C2)CC1C3` (stereo not drawn) yielded an Activity of 0%.
In the case of `c1ccc(C2CC3(CCCCC3)OO2)cc1` (stereo not drawn), the Activity is reported as 0%.
For `CC1(CCC(=O)O)CC2(CCCCC2)OO1` (stereo not drawn), the Activity was 0%.
`CCCC1(CCC)CC2(CCCCC2)OO1` showed an Activity of 0%.
Work on `C1CCC2(CC1)CC1(CCCCC1)OO2` yielded an Activity of 0%.
In the case of `c1ccc(C2CCC3(CC2)CC2(CCCC2)OO3)cc1` (stereo not drawn), the Activity is reported as 49%.
`C1CCC2(CC1)CC1(CCCC1)OO2` gave an Activity of 0%.
Work on `CC(C)(C)C1CCC2(CC1)CC1(CCCC1)OO2` (stereo not drawn) yielded an Activity of 45%.
For `CC1(CCCO)CC2(CCCCC2)OO1` (stereo not drawn), the Activity was 0%.
Work on `CC(C)(C)C1CCC2(CC1)CC1(CCCCC1)OO2` (stereo not drawn) yielded an Activity of 30%.
`c1ccc(C2CCC3(CC2)CC2(CCCCC2)OO3)cc1` (stereo not drawn) was tested, and the Activity was 84%.
With `CCCC1(CCC)CC2(OO1)C1CC3CC(C1)CC2C3` (stereo not drawn) the Activity was 6%.
`CCOC(=O)CCC1(C)CC2(CCCCC2)OO1` (stereo not drawn) gave an Activity of 18%.
In the case of `c1ccc(C2CCC3(CC2)CC2(OO3)C3CC4CC(C3)CC2C4)cc1` (stereo not drawn), the Activity is reported as 0%.

What follows are compounds tested on Plasmodium falciparum (assay: Antimalarial activity against Plasmodium falciparum). Details: not given.
Format: functional, organism-based
Outline: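 In vitro assay against chloroquine-resistant K1 and chloroquine-sensitive NF54 strains of P. falciparum. IC50 is reported in ng/mL as the mean of 2-3 determinations per strain, and individual measurements generally differed by less than 50%.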
For `OC1(CC2(O)C3CC4CC(C3)CC2C4)CCCCC1` (stereo not drawn), the IC50 was greater than 1 µg/mL.
